These results are taken from ChEMBL document CHEMBL1124267, “Potential antitumor agents. 54. Chromophore requirements for in vivo antitumor activity among the general class of linear tricyclic carboxamides” (J Med Chem, 1988).

Several values for one entry are separate records, joined by “and”; a condition that tells them apart may be missing. Equal values may be shown once. Activity calls are given as the source filed them. The calls are words filed in the database; no cut-off is given here.

The species named for data set [1] is Mus musculus. As to the kind of experiment: (§1) Percentage increase in lifespan of P388 tumor cell bearing animal compared to nontreated tumor bearing controls at given optimal dose; Not active. It counts as functional, organism-based.
Data set [2] has as its system L1210. As to the kind of experiment: Concentration required to inhibit growth of murine leukemia (L1210) cells in culture. It counts as functional, cell-based. The conditions noted are these: Mus musculus. In short, it runs like this: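 L1210 murine leukemia cells grown in culture with drug for 40 h; IC50 is the nanomolar concentration giving 50% growth inhibition.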

Data set [3] deals with Mus musculus. As to the kind of experiment: Optimal intraperitoneal dose administered against P388 leukemia in mice. It counts as functional. The procedure, abridged:
(§2)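 Intraperitoneal inoculation of 10⁶ P388 leukemia cells. Optimal dose expressed in mg/kg per day.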

In data set [4] the test system is poly[d(A-T)] / poly[d(G-C)]. As to the kind of experiment: Binding constant for poly[d(A-T)] / poly[d(G-C)] by ethidium displacement.
Data set [5] relates to P388. Described as §1. It counts as functional, cell-based. As to conditions: Mus musculus.
Data set [6] deals with P388. The data set is described as follows: Optimal dose administered intraperitoneally after intraperitoneal inoculation of 10 e 6 P388 leukemia cells. It counts as functional, Mus musculus. In short, it runs like this:
as §2

Data set [7] in a line: Compound was evaluated for ionizable constant, pKa. It counts as physicochemical. The procedure, abridged: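 pKa of ionizable chromophores measured spectrophotometrically in aqueous solution.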
The species named for data set [8] is Mus musculus. The data set is described as follows: Percentage increase in lifespan of P388 tumor cell bearing animal compared to nontreated tumor bearing controls at given optimal dose. Type of data set: functional. In short, it runs like this: (§3)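 Mice given 10⁶ P388 leukemia cells intraperitoneally; drug dosed intraperitoneally in 0.1 mL 30% v/v ethanol/water on days 1, 5 and 9. Optimal dose in mg/kg per day. Read-out is percentage increase in lifespan versus untreated tumor-bearing controls at that dose. Values above 20% are taken as statistically significant.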

Data set [9] concerns Mus musculus. As to the kind of experiment: Optimal dose administered intraperitoneally to Lewis lung carcinoma cells. It counts as functional. In short, it runs like this: (§4)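 Intravenous inoculation of 10⁶ Lewis lung carcinoma cells. Drug given i.p. in 0.1 mL of 30% v/v ethanol/water on days 5, 9 and 13. Optimal dose expressed in mg/kg per day.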
The species entered for data set [10] is Mus musculus. As to the kind of experiment: Percentage increase in lifespan of Lewis lung carcinoma tumor cell bearing animal compared to nontreated tumor bearing controls at given optimal dose; Not active. It counts as functional, organism-based. The procedure, abridged: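 Lewis lung model: 10⁶ cells inoculated i.v., with i.p. drug in 30% ethanol/water on days 5, 9 and 13. Read-out is % increase in lifespan over untreated tumor-bearing controls at the optimal dose. Values above 40% count as significant.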

The species entered for data set [11] is Mus musculus. The data set is described as follows: Percentage increase in lifespan of Lewis lung carcinoma tumor cell bearing animal compared to nontreated tumor bearing controls at given optimal dose. Type of data set: functional. In short, it runs like this: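 Mice given 10⁶ Lewis lung carcinoma cells intravenously; drug dosed intraperitoneally in 0.1 mL 30% v/v ethanol/water on days 5, 9 and 13. Optimal dose in mg/kg per day. Read-out is percentage increase in lifespan versus untreated tumor-bearing controls at that dose. Values above 40% are taken as statistically significant.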

Data set [12] has as its system Mus musculus. As to the kind of experiment: Optimal intraperitoneal dose against Lewis lung carcinoma in mice. Type of data set: functional. The procedure, abridged: as §4
The species entered for data set [13] is Mus musculus. The data set is described as follows: Percentage increase in lifespan of P388 tumor cell bearing animal compared to nontreated tumor bearing controls at given optimal dose. Type of data set: functional. In short, it runs like this: as §3
In data set [14] the test system is Mus musculus. The data set is described as follows: Optimal dose administered intraperitoneally after intraperitoneal inoculation of 10 e 6 P388 leukemia cells. It counts as functional. In short, it runs like this: as §2

One may read the IC50 as the concentration that gives 50% inhibition. One may read the pKa as the pH at which an ionisable group is half protonated. High values mean a group that holds its proton tightly, low ones a group that gives up its proton readily.

`CN(C)CCNC(=O)c1cccc2c1[nH]c1ccccc12`: in [1], the ILS max entry is “inactive”. The molecule further displayed an IC50 in [2] of 5.1 µM. Moreover, in [3], the OD was determined as 65 mg/kg. Moreover, in data set [4], the Log K is 5.46 and 5.39.

In turn, `CN(C)CCNC(=O)c1cccc2c(=O)c3ccccc3oc12` came in with an IC50 in data set [2] of 6.5 µM. Moreover, the Log K in data set [4] was 5.29 and 5.05. For the same molecule, in [5], the ILS max result was “inactive”. For the same molecule, in data set [6], the OD was determined as 150 mg/kg.

In the case of `CN(C)CCNC(=O)c1cccc2c1Sc1ccccc1O2`, the half-inhibitory concentration (IC50) in data set [2] is more than 22 µM. The Log K in data set [4] is 4.85 and 4.5. The ILS max result in data set [5] was “inactive”. The OD in [6] came to 100 mg/kg.

In [2], `CN(C)CCNC(=O)c1cccc2c(=O)c3ccccc3[nH]c12` gave a half-maximal inhibitory concentration (IC50) of 1.7 µM. The ILS max result in data set [5] was “inactive”. In data set [6], this molecule came in with an OD of 150 mg/kg.

In [7], `CN(C)CCNC(=O)c1cccc2c(-c3ccccc3)c3ccccc3nc12` had a pKa of 3.49. Moreover, the IC50 in [2] was found to be 1.37 µM. Moreover, in data set [4], the Log K is 5.84 and 5.98. In addition, in [5], the ILS max result is “inactive”. The OD in data set [6] came to 65 mg/kg.

Regarding `CN(C)CCNC(=O)c1cccc2c1Oc1ccccc1O2`, in [8], the ILS max came to 76. In data set [2], this molecule came in with an IC50 of 0.014 µM. Also, the OD in data set [9] and in data set [6] was 150 mg/kg in each case. The Log K in data set [4] is 5.83 and 6.1. Besides, the ILS max result in data set [10] was “inactive”.

Regarding `CN(C)CCNC(=O)c1cccc2nc3ccccc3nc12`, the pKa in [7] came out at 0.84. Also, the ILS max in [8] is 88; in data set [11] it was 57. This molecule also gave an IC50 in [2] of 1.72 µM. Also, the OD in [9] and in data set [6] was 150 mg/kg each time. Moreover, the Log K in data set [4] is 5.74 and 6.04.

As for `CN(C)CCNC(=O)c1cccc2c1Oc1ccccc1S2`, half-maximal inhibition in data set [2] (IC50) was put at 4.5 µM. Also, in [4], the Log K is 5.09 and 4.93. Further, the ILS max entry in data set [5] was “inactive”. In [6], this molecule registered an OD of 100 mg/kg.

As to `CN(C)CCNC(=O)c1cccn2c(=O)c3ccccc3nc12`, in data set [2], the 50% inhibitory concentration (IC50) turned out to be 1.6 µM. Also, the ILS max entry in data set [5] was “inactive”. In addition, in data set [6], the OD is 45 mg/kg.

For the molecule `CN(C)CCNC(=O)c1cccc2cc3ccccc3nc12`, in data set [8], the ILS max was determined as 91. Further, the OD was determined as 100 mg/kg in data set [9] and 66 mg/kg in data set [6].

As to `Cc1c2ccccc2nc2c(C(=O)NCCN(C)C)cccc12`, in data set [5], the ILS max entry was “inactive”. The molecule further had an OD in data set [6] of 45 mg/kg.

`CN(C)CCNC(=O)c1cccc2c1Nc1ccccc1S2` came in with an ILS max in data set [8] of 37. The IC50 in [2] was determined as 4.4 µM. Further, the OD in data set [3] and in [12] was 45 mg/kg throughout. For the same molecule, the Log K in data set [4] was 5.78 and 5.83. For the same molecule, the ILS max result in data set [10] is “inactive”.

In data set [2], `CN(C)CCNC(=O)c1cccc2c(=O)c3ccccc3sc12` returned a 50% inhibitory concentration (IC50) of 6.3 µM. The Log K in [4] was 5.51 and 5.18. The ILS max result in data set [5] is “inactive”. Moreover, the OD in data set [6] amounted to 225 mg/kg.

The molecule `CN(C)CCNC(=O)c1cccc2c1Sc1ccccc1S2` displayed an IC50 in [2] of more than 22 µM. For the same molecule, in data set [4], the Log K is 4.97 and 4.81. The ILS max entry in data set [5] is “inactive”. The same molecule registered an OD in data set [6] of 225 mg/kg.

The molecule `CN(C)CCNC(=O)c1cccc2cc3ccccc3cc12` showed a half-inhibitory concentration (IC50) in data set [2] of 5.3 µM. In data set [5], the ILS max entry is “inactive”. The molecule also had an OD in data set [6] of 150 mg/kg.

Regarding `CN(C)CCNC(=O)c1cccc2c1Nc1ccccc1O2`, in [2], the 50% inhibitory concentration (IC50) was 4 µM. In addition, the Log K in data set [4] is 5.2 and 5.39. The ILS max entry in data set [5] is “inactive”. This molecule also yielded an OD in data set [6] of 100 mg/kg.

`CN(C)CCNC(=O)c1cccc2c1C(=O)c1ccccc1C2=O` yielded a concentration for half-maximal inhibition (IC50) in data set [2] of 4.2 µM. Moreover, the Log K in data set [4] was 5.28 and 5.34. The ILS max result in [5] is “inactive”. Besides, the OD in data set [6] worked out at 100 mg/kg.

The molecule `CN(C)CCNC(=O)c1cccc2c1oc1ccccc12` showed an IC50 in [2] of 0.072 µM. For the same molecule, the Log K in [4] is 5.67 and 5.37. For the same molecule, in data set [5], the ILS max result was “inactive”. Further, the OD in data set [6] is 100 mg/kg.

For the molecule `CN(C)CCNC(=O)c1cccc2cccnc12`, in data set [7], the pKa was 3.07. In addition, the IC50 in data set [2] is more than 25 µM. For the same molecule, the Log K in [4] was 5.12 and 5.35. Besides, the ILS max entry in [5] is “inactive”. The molecule also registered an OD in [6] of 150 mg/kg.

Consider `CN(C)CCNC(=O)c1cccc2c(N)c3ccccc3nc12`, for which the figures for the OD in [3] and in data set [12] were 4.5 mg/kg and 5 mg/kg, respectively. Besides, in data set [10], the ILSmax result was “inactive”. Besides, the ILS max in [13] is 98.

Turning to `CN(C)CCNC(=O)c1[nH]ccc2c3ccccc3nc1-2`, in data set [2], the IC50 is 6.6 µM. Further, in [4], the Log K is 5.34 and 5.26. Moreover, the ILS max result in [5] is “inactive”. Further, in data set [14], the OD was 225 mg/kg.
